Source: ChEMBL document CHEMBL4359879, “Synthesis and evaluation of 2-carboxy indole derivatives as potent and selective anti-leukemic agents” (Eur J Med Chem, 2019)
Active and inactive are the calls of the source. The rule behind the calls is not given here.

Legend:
[1] = test system: HL-60; experiment: Antiproliferative activity against human HL60 cells assessed as reduction in cell viability after 48 hrs by MTT assay; conditions: HL-60, 48 h
[2] = test system: HL-60; experiment: Effect on human HL60 cells assessed as fold change in TBCC gene expression at 1.085 uM incubated for 6 hrs by microarray-based method; type: functional
Summary of the method: (§1)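 HL60 cells were treated in triplicate with 1.085 µM or vehicle for 6 h. Total RNA was extracted with on-column DNase treatment and profiled on expression arrays.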

[3] = test system: HL-60; experiment: Effect on human HL60 cells assessed as fold change in TAF15 gene expression at 1.085 uM incubated for 6 hrs by microarray-based method; type: functional
Summary of the method: as §1

[4] = test system: RS4-11; experiment: Induction of DNA damage in human RS4:11 cells assessed as accumulation of cells at G2 phase at 300 nM incubated for 18 hrs in presence of H2AX antibody by immunofluorescent staining based flow cytometric analysis relative to control; type: functional
Summary of the method: (§2)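 RS4;11 cells treated with 300 nM or DMSO vehicle for 18 h, then pulsed with 10 μM BrdU for 1 h. Harvested cells immunostained for BrdU/PI (cell cycle), γH2AX (DNA damage) and PARP (apoptosis). Multicolor flow cytometry gated G1, sub-G2-like, G2/M and sub-G0/G1 populations.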

[5] = test system: HL-60; experiment: Effect on human HL60 cells assessed as fold change in MOB2 gene expression at 1.085 uM incubated for 6 hrs by microarray-based method; type: functional
Summary of the method: as §1

[6] = test system: HL-60; experiment: Induction of cell cycle arrest in human HL60 cells assessed as accumulation of cells at G2/M phase at EC50 by PI staining based flow cytometric analysis; type: functional; conditions: TDE = time-dependent effect
[7] = test system: HL-60; experiment: Effect on human HL60 cells assessed as fold change in ITPR3 gene expression at 1.085 uM incubated for 6 hrs by microarray-based method; type: functional
Summary of the method: as §1

[8] = test system: HL-60; experiment: Effect on human HL60 cells assessed as fold change in INSIG1 gene expression at 1.085 uM incubated for 6 hrs by microarray-based method; type: functional
Summary of the method: as §1

[9] = test system: RS4-11; experiment: Induction of cell cycle arrest in human RS4:11 cells assessed as increase in accumulation at G2/M phase at 300 nM incubated for 18 hrs by BrdU/propidium iodide staining based flow cytometric analysis; type: functional
Summary of the method: as §2

[10] = test system: HL-60; experiment: Effect on human HL60 cells assessed as fold change in TAS1R1 gene expression at 1.085 uM incubated for 6 hrs by microarray-based method; type: functional
Summary of the method: as §1

[11] = test system: HL-60; experiment: Effect on human HL60 cells assessed as fold change in USP24 gene expression at 1.085 uM incubated for 6 hrs by microarray-based method; type: functional
[12] = test system: HL-60; experiment: Effect on human HL60 cells assessed as fold change in PHF20L1 gene expression at 1.085 uM incubated for 6 hrs by microarray-based method; type: functional
Summary of the method: as §1

[13] = test system: RS4-11; experiment: Induction of apoptosis in human RS4:11 cells at 300 nM incubated for 18 hrs by Annexin V-FITC/propidium iodide staining-based flow cytometric analysis; type: functional, cell-based
Summary of the method: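 CEM, HL60 or RS4;11 cells (5×10^5) treated with 300 nM or vehicle for 18 h. Stained with FITC-Annexin V in binding buffer for 15 min at 37 °C, then PI (5 μg/mL) for 3 min. Analyzed by flow cytometry.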

[14] = test system: HL-60; experiment: Effect on human HL60 cells assessed as fold change in ZNF79 gene expression at 1.085 uM incubated for 6 hrs by microarray-based method; type: functional
[15] = test system: HL-60; experiment: Induction of differentiation in human HL60 cells assessed as increase in CD14 positive cells incubated for 48 hrs by 7-AAD staining-based flow cytometric analysis; type: functional, cell-based
Summary of the method: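 Vitamin D3 at 100 nM and ATRA at 2 μM served as positive controls. Stained with APC anti-CD11b and PE anti-CD14 for 30 min at 4 °C, then 7-AAD.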

[16] = test system: HL-60; experiment: Effect on human HL60 cells assessed as fold change in C7orf43 gene expression at 1.085 uM incubated for 6 hrs by microarray-based method; type: functional
Summary of the method: as §1

[17] = test system: HL-60; experiment: Effect on human HL60 cells assessed as fold change in TIAL1 gene expression at 1.085 uM incubated for 6 hrs by microarray-based method; type: functional
Summary of the method: as §1

[18] = test system: HL-60; experiment: Effect on human HL60 cells assessed as fold change in ARL17A gene expression at 1.085 uM incubated for 6 hrs by microarray-based method; type: functional
Summary of the method: as §1

[19] = test system: HL-60; experiment: Effect on human HL60 cells assessed as fold change in SPRY1 gene expression at 1.085 uM incubated for 6 hrs by microarray-based method; type: functional
Summary of the method: as §1

[20] = test system: HL-60; experiment: Effect on human HL60 cells assessed as fold change in TM2D3 gene expression at 1.085 uM incubated for 6 hrs by microarray-based method; type: functional
Summary of the method: as §1

[21] = test system: RS4-11; experiment: Induction of cell cycle arrest in human RS4:11 cells assessed as effect on S phase at 300 nM incubated for 18 hrs by BrdU/propidium iodide staining based flow cytometric analysis; type: functional
Summary of the method: as §2

[22] = test system: HL-60; experiment: Effect on human HL60 cells assessed as fold change in NCBP2-AS2 gene expression at 1.085 uM incubated for 6 hrs by microarray-based method; type: functional
Summary of the method: as §1

[23] = test system: HL-60; experiment: Induction of cell cycle arrest in human HL60 cells assessed as accumulation of cells at G2/M phase at EC50 incubated for 18 hrs by PI staining based flow cytometric analysis (reference value: 23.0%); type: functional
[24] = molecular target: T1, Tubulin (Homo sapiens) (UniProt P68371+Q9H4B7+P0DPH7+P68366+Q13509+Q71U36+P04350+Q3ZCM7+P07437+P68363+Q9BQE3+Q6PEY2+Q13885+Q9BVA1+Q9BUF5); experiment: Induction of microtubule network depolymerization in human HeLa cells at 1 uM incubated for 18 hrs by DAPI staining based fluorescence microscopic method; type: cell-based
Summary of the method: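 HeLa cells (100,000/mL) cultured overnight on glass-bottom dishes, then exposed to 500 nM or 1 μM, or DMSO, for 18 h. Permeabilized (0.5% Triton X-100) and fixed (3.7% formaldehyde). Stained overnight at 4 °C with anti-β-tubulin, then Alexa Fluor 647 secondary for 1 h at room temperature, and DAPI 1 μg/mL for 10 min. Examined by fluorescence microscopy.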

[25] = test system: HL-60; experiment: Effect on human HL60 cells assessed as fold change in TRPM2 gene expression at 1.085 uM incubated for 6 hrs by microarray-based method; type: functional
[26] = molecular target: T1, Tubulin (Homo sapiens); experiment: Inhibition of tubulin polymerization in human HL60 cells at 300 nM by Western blot analysis; type: cell-based; conditions: TDE = time-dependent effect
Summary of the method: (§3)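 Leukemia cells (RS4;11, CEM, HL60) treated with 300 nM for 0, 15, 30, 60 and 360 min. Western blotting for β-tubulin and p53, with lamin B1 as loading control and chemiluminescent detection.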

[27] = test system: HL-60; experiment: Effect on human HL60 cells assessed as fold change in HOXB-AS3 gene expression at 1.085 uM incubated for 6 hrs by microarray-based method; type: functional
Summary of the method: as §1

[28] = molecular target: T1, Tubulin (Homo sapiens); experiment: Inhibition of tubulin polymerization in human RS4:11 cells at 300 nM by Western blot analysis; type: cell-based; conditions: TDE = time-dependent effect
Summary of the method: as §3

[29] = test system: RS4-11; experiment: Induction of cell cycle arrest in human RS4:11 cells assessed as decrease in accumulation at G1 phase at 300 nM incubated for 18 hrs by BrdU/propidium iodide staining based flow cytometric analysis; type: functional
Summary of the method: as §2

[30] = test system: HL-60; experiment: Effect on human HL60 cells assessed as fold change in KPNA1 gene expression at 1.085 uM incubated for 6 hrs by microarray-based method; type: functional
Summary of the method: as §1

With COC(=O)c1[nH]c2cc(OC)ccc2c1-c1ccc(C(F)(F)F)cc1 the EC90 [1] was 1 µM, the “fold change (FC)” value [2] was -1.54 and the “fold change (FC)” value [3] was 1.75. The Activity [4] was 6.9%, the “fold change (FC)” value [5] was -1.79 and the Activity [6] was “Tde”. For the same compound, the “fold change (FC)” value [7] was 1.57, the “fold change (FC)” value [8] was -1.64 and the Activity [9] was “Active”. For the same compound, the “fold change (FC)” value [10] was -1.51, the “fold change (FC)” value [11] was 1.74 and the “fold change (FC)” value [12] was 1.56. The Activity [13] was “Active”, the “fold change (FC)” value [14] was -1.88 and the Activity [15] was “Dose-dependent effect”. For the same compound, the “fold change (FC)” value [16] was -1.72, the “fold change (FC)” value [17] was 1.63 and the “fold change (FC)” value [18] was -1.5. For the same compound, the “fold change (FC)” value [19] was -1.5, the “fold change (FC)” value [20] was -1.65 and the Activity [21] was “inactive”. The “fold change (FC)” value [22] was -1.58, the Activity [23] was 56.3% and the Activity [24] was “Active”. The “fold change (FC)” value [25] was 2.21, the inhibition [26] was “Tde” and the “fold change (FC)” value [27] was -1.54. For the same compound, the inhibition [28] was “Tde”, the Activity [29] was “Active” and the “fold change (FC)” value [30] was 1.89.
